Measurements as given in ChEMBL document CHEMBL1128416, “Synthesis and evaluation of 6,7-dihydroxy-2,3,4,8,9,13b-hexahydro-1H- benzo[6,7]cyclohepta[1,2,3-ef][3]benzazepine, 6,7-dihydroxy- 1,2,3,4,8,12b-hexahydroanthr[10,4a,4-cd]azepine, and 10-(aminomethyl)-9,10- dihydro-1,2-dihydroxyanthracene as conformationally restricted analogs of …” (J Med Chem, 1995).

Legend:
Conditions in all cases: Striatum; Membrane
[1] = target: D(2) dopamine receptor (Rattus norvegicus) (UniProt P61169); test: Binding affinity towards Dopamine receptor D2 by displacing [3H]spiperone radio-ligand in rat striatal membranes by using radioligand competition assay.; assay type: cell membranes
D(2) dopamine receptor (Rattus norvegicus), sequence (P61169 whole entry): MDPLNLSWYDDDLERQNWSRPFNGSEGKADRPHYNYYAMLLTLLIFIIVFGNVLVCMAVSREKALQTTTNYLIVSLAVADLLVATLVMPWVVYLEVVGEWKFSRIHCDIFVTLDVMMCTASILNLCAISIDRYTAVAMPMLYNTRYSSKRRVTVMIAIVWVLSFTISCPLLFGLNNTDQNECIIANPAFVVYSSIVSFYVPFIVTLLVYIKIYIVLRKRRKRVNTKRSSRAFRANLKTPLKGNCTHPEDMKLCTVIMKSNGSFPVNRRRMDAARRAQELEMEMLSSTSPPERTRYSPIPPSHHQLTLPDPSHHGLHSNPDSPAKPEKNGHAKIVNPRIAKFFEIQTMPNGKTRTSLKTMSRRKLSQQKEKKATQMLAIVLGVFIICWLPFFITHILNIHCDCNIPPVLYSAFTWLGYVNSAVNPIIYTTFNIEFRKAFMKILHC
Method in brief: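 Same rat striatal membrane preparation as the D1 assay: HEPES/MgCl2 buffer, pH 7.4, 37 °C incubation, filtration and scintillation counting. [3H]spiperone was the radioligand, competed with increasing test concentrations. IC50 derived from the displacement data.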

[2] = target: D(1A) dopamine receptor (Rattus norvegicus) (UniProt P18901)
D(1A) dopamine receptor (Rattus norvegicus), sequence (P18901 whole entry): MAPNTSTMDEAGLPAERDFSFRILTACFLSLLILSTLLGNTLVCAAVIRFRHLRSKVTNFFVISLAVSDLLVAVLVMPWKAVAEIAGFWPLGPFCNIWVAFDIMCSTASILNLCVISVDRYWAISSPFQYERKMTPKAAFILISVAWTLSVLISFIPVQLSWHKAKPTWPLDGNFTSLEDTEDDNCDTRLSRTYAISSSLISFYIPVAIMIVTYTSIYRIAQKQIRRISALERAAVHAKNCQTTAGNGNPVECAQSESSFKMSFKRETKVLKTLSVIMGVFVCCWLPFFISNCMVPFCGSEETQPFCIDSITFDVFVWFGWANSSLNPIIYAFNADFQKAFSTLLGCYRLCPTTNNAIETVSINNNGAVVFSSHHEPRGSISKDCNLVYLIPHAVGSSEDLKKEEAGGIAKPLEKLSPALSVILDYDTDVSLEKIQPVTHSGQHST

[3] = target: D(1A) dopamine receptor (Rattus norvegicus) (UniProt P18901); test: Binding affinity to the dopamine receptor D1 by displacing [3H]-SCH- 23390 radio-ligand in rat striatal membranes by using radioligand competition assay.; assay type: cell membranes
Method in brief: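 Striata from male Sprague-Dawley rats (200–400 g), fresh or stored at -70 °C. Homogenized in ice-cold 50 mM HEPES with 4.0 mM MgCl2, pH 7.4, washed twice by centrifugation at 27000g, and resuspended at ~2.0 mg wet weight/mL. Membranes were incubated with 0.3 nM [3H]SCH 23390 and increasing test concentrations for 15 min at 37 °C. Nonspecific binding defined with 1 μM SCH 23390. Filtered, scintillation counted, IC50 derived.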

Row | Structure (SMILES) | K0.5 [1] | K0.5 [2] | K0.5 [3]
1 | Oc1cc2c(cc1O)[C@H]1c3ccccc3CN[C@@H]1CC2 | 29 nM | 2.4 nM | 
2 | Oc1cc2c3c(c1O)CCc1ccccc1C3CNCC2 (stereo not given) | 2150 nM |  | 372 nM
3 | NCC1c2ccccc2Cc2c1ccc(O)c2O (stereo not given) | > 2500 nM |  | > 2500 nM
4 | Oc1cc2c(cc1O)[C@@H](c1ccccc1)CNCC2 | 1870 nM |  | 11.1 nM
5 | Oc1cc2c3c(c1O)Cc1ccccc1C3CNCC2 (stereo not given) | 1250 nM |  | 590 nM
